3 compounds from publication PMC8551014 (Nature chemical biology, 2021) can be followed below.

Entries after “also recorded” stand apart in the source; their conditions may differ.

The test system of data set [1] is mouse splenocytes (C57BL/6). Description: Plasma cell differentiation of LPS-treated mouse splenocytes, flow cytometry. Format: cell-based. The gist of the method: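 Splenocytes cultured 3 days ±1 μg/mL LPS with test compound (20–1.25 μM, two-fold, DMSO 1:2000). Cells stained with LIVE/DEAD near-IR (1:1000, 20 min, ice), then anti-CD19/CD45R/CD138 (15 min, ice), then permeabilized for intracellular XBP1s. Plasmablasts gated as CD19+ B220-low CD138-high; division from vital-dye dilution. n=3, mean ± SEM; one-tailed t-test.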
A general note: A flow cytometer gives signals particle by particle.

The subject of data set [2] is mouse splenocytes (C57BL/6). Kind of data set: ELISA for secreted IgM from LPS-treated splenocytes. Format: cell-based. As to conditions: 1 μg/mL LPS for three days, 20 μM-1.25 μM. The gist of the method: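 C57BL/6 splenocytes, red cells lysed, CellTrace Violet-loaded, plated at 2.5 × 10^5 cells/well in complete RPMI; ±1 μg/ml LPS; test compound in two-fold dilutions (20–1.25 μM) from DMSO at 1:2000 final; 3 days, 37 °C, 5% CO2. Supernatant IgM by ELISA: 1 μg/ml goat anti-IgM capture, anti-IgM-HRP (1:3000), TMB, 1 N H2SO4 stop, A450. n=3, mean ± SEM; one-tailed t-test.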
(In general: An ELISA detects its analyte on a solid surface through an enzyme-linked reagent.)

For a further data set, the system named is XBP1 mRNA splicing. Kind of data set: XBP1 mRNA splicing in ER-stressed INS-1 cells. It is filed as cell-based, rat. As to conditions: INS-1 cells treated with brefeldin A or thapsigargin and KIRA8. The gist of the method:
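Parental INS-1 cells on poly-D-lysine, grown 48 h. Test compound or DMSO given 1 h before brefeldin A, thapsigargin or DTT. In the sequential format: 10 μM first compound for 30 min, then second compound (0.5 or 1 μM) for 30 min, then 2 mM DTT. Intron-spanning XBP1 RT-PCR, PstI digest, EtBr gel, % spliced. n=3, mean ± SEM; two-tailed t-test versus DTT.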

A further data set addresses IRE1α* (Homo sapiens, UniProt O75460). Description: In vitro determination of IRE1α*–inhibitor complex Kdimer. It is filed as biochemical. As to conditions: inhibitor-bound IRE1α*.
For data set [3], the target named is dpIRE1α* (dephosphorylated IRE1α*) (Homo sapiens, UniProt O75460). Description: In vitro determination of dpIRE1α*–inhibitor complex Kdimer. Format: biochemical. As to conditions: relative to apo-dpIRE1α*. The gist of the method: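 IRE1α* dephosphorylated overnight at 4 °C with λ-PPase (5:1 molar) in HEPES pH 7.5/NaCl/1 mM MnCl2/DTT/Brij 35; checked by phospho-protein blot. Then titrated two-fold from 2 or 4 μM in Tris pH 7.5 assay buffer; 30 min RT with 50 μM test compound. Alexa647-quencher XBP1 mini-substrate (6 μM final). Fluorescence ex 650/em 665 nm. n=3, mean ± SEM.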

[4] abbreviates: 1 μg/mL LPS for three days, 20 μM-1.25 μM.

dpIRE1α* (dephosphorylated IRE1α*), sequence (O75460 547-977): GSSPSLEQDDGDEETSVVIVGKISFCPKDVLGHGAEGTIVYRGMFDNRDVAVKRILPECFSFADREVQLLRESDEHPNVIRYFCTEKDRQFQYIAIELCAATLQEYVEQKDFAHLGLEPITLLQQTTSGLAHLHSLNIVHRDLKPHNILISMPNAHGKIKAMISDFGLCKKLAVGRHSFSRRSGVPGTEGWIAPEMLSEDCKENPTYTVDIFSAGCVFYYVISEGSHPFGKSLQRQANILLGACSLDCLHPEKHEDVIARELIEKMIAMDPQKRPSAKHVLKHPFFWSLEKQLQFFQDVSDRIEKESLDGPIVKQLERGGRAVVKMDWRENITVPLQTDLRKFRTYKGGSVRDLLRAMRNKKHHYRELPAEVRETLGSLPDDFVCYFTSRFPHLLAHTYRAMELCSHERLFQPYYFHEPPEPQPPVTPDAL
IRE1α*, sequence (O75460 547-977): as above

Turning to `Cc1ccc2c(NS(=O)(=O)c3ccccc3Cl)cccc2c1Oc1ncccc1-c1ccnc(N[C@H]2CCCNC2)n1` [KIRA8], in data set [1] (setting [4]), the “XBP1s expression in B cells” value is reported as “reductions” and the “plasma cell differentiation, CD138+” value was “reductions”. Besides, the “toxicity to splenocytes” value in data set [1] (10 μM and 20 μM KIRA8, LPS, three days) is on record as “cellular toxicity”. The “IgM secretion” value in data set [2] is recorded as “reductions”. Moreover, the “XBP1 mRNA splicing” value in the data set with XBP1 mRNA splicing is “completely suppresses; also recorded: almost completely suppressed”. For the same compound, the “formation of RNase active dimers / dimerization affinity of IRE1α*” value on IRE1α* is “unable to form RNase active dimers at any concentration tested”.

In the case of `NC(=O)Nc1cc(-c2cccc(F)c2)sc1C(=O)N[C@H]1CCCNC1` [AZD7762], in data set [3], the “lowering of Kdimer of dpIRE1α* when complexed to ligand” value is recorded as ~ 80 times.

Take `O=C(Nc1c[nH]nc1-c1nc2ccc(CN3CCOCC3)cc2[nH]1)NC1CC1` [AT9283]: the “lowering of Kdimer of dpIRE1α* when complexed to ligand” value in data set [3] is given as ~ 80 times.
